TAAR1 antag = antagonists of human TAAR1 | Q96RJ0 | CHO RD-HGA16 TAAR1, Fluo-8 calcium fluorescence, antagonist | inhibition, % at 3 µM | 360,000 tested, 1.5% active | AID 624466;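 active = inhibition above a per-plate cutoff, the mean inhibition of test compounds on that plate plus 3 SD, cut at about 49% in these data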
Target sequence (Q96RJ0 whole entry, looked up): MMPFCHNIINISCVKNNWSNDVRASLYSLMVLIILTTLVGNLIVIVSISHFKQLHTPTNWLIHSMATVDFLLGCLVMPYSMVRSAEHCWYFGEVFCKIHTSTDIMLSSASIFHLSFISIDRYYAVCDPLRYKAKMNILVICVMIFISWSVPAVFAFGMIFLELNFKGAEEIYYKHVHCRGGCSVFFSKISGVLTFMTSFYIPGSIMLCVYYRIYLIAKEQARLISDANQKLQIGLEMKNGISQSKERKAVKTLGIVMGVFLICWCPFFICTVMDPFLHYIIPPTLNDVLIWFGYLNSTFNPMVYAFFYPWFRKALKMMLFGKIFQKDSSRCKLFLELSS
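Test system – hTAAR1-expressing CHO RD-HGA16 cells, Gα16-coupled · Also added – β-PEA at EC80 concentration, post-compound challenge · Compound – 3 µM, single point · Incubation – dye loading 75 min at 37 °C, then 30 min room temperature · Measured by – Fluo-8 intracellular calcium dye fluorescence, real-time kinetic reads · Benchmarks – vehicle and agonist controls · Replicates – singlicate, one well per test compound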
CHRM4 antagonist = antagonists of human muscarinic M4 receptor (CHRM4); CHO-hM4 cells, ACh EC80, Fluo-8 calcium fluorescence; 360,000 tested, 0.73% active; AID 624125; inhibition, % at 3 µM; P08173;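 active = inhibition above its plate's cutoff, the mean inhibition of sample wells plus 3 SD, cut at about 27% in these data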
M4 ag = CHRM4 agonism in calcium assay; 360,000 tested, 0.14% active; CHO-K1 hM4/Gqi5, Fluo-8 calcium fluorescence; vehicle 0%, full acetylcholine response 100%; activation, % at 3 µM;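 active = activation above the run mean over all test wells plus 3 SD, cut at about 32% in these data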;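 note: peak over basal fluorescence ratio per well then scaled between controls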
CHRM4 PAM = potentiates acetylcholine response at human M4 receptor | P08173 | CHO-K1 hM4/Gqi5, Fluo-8 calcium fluorescence, ACh EC20; 0% = ACh EC20, 100% = maximal ACh | activation, % at 3 µM | 360,000 tested, 0.4% active | AID 624126;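 active = activation above its plate's cutoff, the mean activation of sample wells plus 3 SD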
TAAR1 ag = human TAAR1 agonism. CHO RD-HGA16 TAAR1, Fluo-8 calcium fluorescence; vehicle wells 0%, saturating PEA agonist 100%. activation, % at 3 µM. 360,000 tested, 0.99% active;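 active = activation above the mean activation of all test compounds in the run plus 3 SD, cut at about 38% in these data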
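Signal – calcium-sensitive Fluo-8 signal, excitation 470-495, emission 515-575 nm · System – RD-HGA16 (CHO) cells co-expressing Gα16 and hTAAR1 · Incubation – 17-24 h seeding, 75 min 37 °C dye, 30 min RT · Compound dosing – 3 µM single concentration · Repeats – no replicates (n 1)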
A number is an active result; - = inactive; . = no result given. Shown are actives, neighbours in structure and some others; about 3% of the full set was active somewhere.

SMILES	TAAR1 antag	CHRM4 antagonist	M4 ag	CHRM4 PAM	TAAR1 ag
CC(C)(C)S(=O)N1Cc2cc(C(=O)NCC(F)(F)F)nc(-c3cccc(-c4cccc(F)c4)c3)c2[C@@H]1CCO (some centres not stated)	51	-	-	-	-
Nc1[nH]c(C(=O)c2ccc(Br)cc2)c(-c2ccncc2)c1C(=O)NCCc1c[nH]c2ccccc12	-	.	.	.	-
CC(C)N(Cc1nccn1C)C(=O)CC1C(=O)NCCN1Cc1ccc(F)cc1 (configuration not stated)	-	-	-	-	-
O=C(N[C@H](Cc1ccccc1)C(=O)NCc1ccccn1)[C@H]1O[C@@H](n2ccc(=O)[nH]c2=O)[C@H](O)[C@@H]1O	-	.	.	.	-
C[C@H](CO)N1C[C@H](C)[C@@H](CN(C)C(=O)Nc2ccc(C(C)(C)C)cc2)OCc2cn(nn2)CCCC1=O	-	.	.	.	-
O=C(NCCc1ccc(Cl)cc1)C1CCN(C(=O)N2CCOc3ccccc32)CC1	49.9	-	-	-	-
COC(=O)C1=C(C(=O)OC)C2CCCC1C1N=NN(c3ccccc3)C21 (configuration not stated)	-	.	.	.	-
C[C@H]1Cn2cnc(C(=O)NCc3ccc(CNC(=O)OC(C)(C)C)cc3)c2C(=O)N1	-	-	-	-	-
O=C(Nc1ccc(CN2CCOCC2)cc1)c1ccc2ccccc2c1	-	-	-	-	-
COc1cc(CCC(=O)Nc2ccc(C)c(S(=O)(=O)N3CCCCCC3)c2)cc(OC)c1OC	50	-	-	-	-
Cc1c(P(=S)(c2ccccc2)c2ccccc2)[n+]2ccccc2n1CCc1ccccc1	-	56.0	-	-	-
COc1ccc(-n2nc3c(c2NC(=O)c2ccc(Br)o2)CS(=O)(=O)C3)cc1	-	-	-	24.2	-
Cc1ccc(NC(=S)NC(=O)c2ccc(-c3ccc(Cl)cc3)o2)c(O)c1	-	-	-	-	-
CN(Cc1ccccc1)C(=O)c1ccc(Nc2nc(C(N)Cc3ccccc3)cs2)nc1 (configuration not stated)	-	-	-	-	45
O=S(=O)(c1ccccc1)N1CCC(Oc2ccc(-n3cnnn3)cc2)CC1	-	28.2	-	-	-
COc1ccc(-c2cc(-c3nnc(COC(=O)C4CC4)o3)c3ccccc3n2)cc1OC	52	-	-	-	-
COc1cccc(C(=O)Nc2nc(-c3ccc(S(=O)(=O)N4CCOCC4)cc3)cs2)c1	49.6	-	-	-	-
NC(CCc1ccccc1)c1csc(Nc2ccc(C(=O)NCCO)cc2)n1 (configuration not stated)	-	-	-	-	-
CN(C)C1=NC[C@H](Cc2ccccc2)N1CCC1CCCC1	-	-	-	-	-
CCN(CC)CCNC(=O)c1cc(S(=O)(=O)N2CCc3ccccc32)cn1C	-	-	-	-	-
O=C(NCc1ccccc1)[C@@H]1CCCN1C(=O)[C@H]1CCCN1C(=O)c1ccc(Cl)c(Cl)c1	-	.	.	.	-
O=[N+]([O-])c1ccc(O)c(/C=N/Nc2nn[nH]n2)c1	-	-	-	24	-
COC(=O)c1cc2c(c3c4cc(F)ccc4n(S(=O)(=O)c4ccc(C)cc4)c13)C(=O)N(C)C2	-	.	.	.	-
Cc1cccc(CNC(=O)C2CCC(=O)N(Cc3ccccc3F)C2)n1 (configuration not stated)	-	-	-	20.9	-
O=C(Cn1cnc([N+](=O)[O-])c1)NCc1ccc(F)cc1	-	-	-	-	-
SMILES	TAAR1 antag	CHRM4 antagonist	M4 ag	CHRM4 PAM	TAAR1 ag
CN1C(=O)/C(=C/c2cccc(Cl)c2)Sc2ccc(C(=O)NCc3cccnc3)cc21	51.0	-	-	-	-
C[C@H](CO)N1C[C@H](C)[C@H](CN(C)S(=O)(=O)c2ccccc2)Oc2ccc(NC(=O)NC3CCCCC3)cc2CC1=O	-	98.7	-	-	-
COCCN1C(=O)CN(S(C)(=O)=O)CC1(C)C(=O)Nc1ccc2c(c1)OCCO2 (configuration not stated)	-	-	-	-	-
Cc1c(C)c2cc(Cl)c(O)c(CN3CCCC(C)C3)c2oc1=O (configuration not stated)	-	28.0	-	-	-
Cc1cccc(C)c1NC(=O)C(c1cccc2ccccc12)n1c(=O)c(-c2cc3ccccc3[nH]2)nc2ccccc21 (configuration not stated)	-	-	-	-	-
ON=C1C2CC=C(c3ccccc3)C1CCC2 (configuration not stated)	-	-	-	-	-
COc1ccc2c(c1)cc1c(=O)n(CC(=O)NC(C)CCc3ccccc3)nc(C)n12 (configuration not stated)	-	-	-	15	-
